Molecular target: T1, Vitamin D3 receptor (Homo sapiens) (UniProt P11473)
T1 sequence (whole entry): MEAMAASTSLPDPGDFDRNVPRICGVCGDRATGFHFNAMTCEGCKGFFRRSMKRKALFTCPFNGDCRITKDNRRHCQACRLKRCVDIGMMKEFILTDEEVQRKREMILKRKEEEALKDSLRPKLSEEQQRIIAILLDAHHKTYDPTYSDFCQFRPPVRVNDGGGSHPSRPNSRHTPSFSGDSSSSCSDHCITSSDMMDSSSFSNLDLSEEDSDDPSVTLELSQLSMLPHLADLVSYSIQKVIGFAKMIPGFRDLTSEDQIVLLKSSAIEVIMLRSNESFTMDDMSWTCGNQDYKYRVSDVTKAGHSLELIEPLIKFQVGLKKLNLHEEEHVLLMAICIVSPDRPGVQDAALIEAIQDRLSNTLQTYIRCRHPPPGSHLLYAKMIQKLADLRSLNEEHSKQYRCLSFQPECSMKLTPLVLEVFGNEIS
Assay: Antagonist activity at VDR LBD (unknown origin) using Alexa Fluor 647-labeled SRC2-3 as substrate incubated for 2 hrs in presence of calcitriol by fluorescence polarization assay
Procedure, shortened: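 VDR-LBD (0.1 μM) with Alexa Fluor 647-labelled SRC2-3 (17.5 nM) and 10 nM 1,25(OH)2D3 in 25 mM PIPES, 50 mM NaCl, 0.01% NP-40, pH 6.75. Compounds were serially diluted 1:2 from 10 mM DMSO stocks and incubated 2 h. Polarization was read at 635/685 nm. Three independent experiments in quadruplicate; IC50 by variable-slope nonlinear regression.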

`CC(C)CCC[C@@H](C)[C@H]1CC[C@@H]2[C@]1(C)CCC1[C@]23C=C[C@]2(C[C@@H](O)CC[C@]12C)n1c(=O)n(C)c(=O)n13` (stereo partly specified) gave an Activity of over 100 µM.
